This note sets out measurements from publication PMC5161045 (Journal of Antimicrobial Chemotherapy, 2016).

For orientation: MIC means the lowest concentration that inhibits growth of the organism.

One data set relates to S. aureus DA36424. Briefly: Bacterial cell survival assay with human defensins. The class given is cell-based, Staphylococcus aureus. As to conditions: strain DA36424; 10 μM peptide, NaPB pH 7.4, exponential phase cells, 37°C, 2 h.
The next data set relates to S. aureus DA29677. In words: Bacterial cell survival assay with human defensins. It counts as cell-based, Staphylococcus aureus. As to conditions: strain DA29677, NaPB pH 7.4, exponential phase cells, 37°C, 2 h. The method in brief: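 Exponential-phase cells: overnight TSB culture diluted 1:100 in pre-warmed TSB, shaken 2 h at 37°C, washed once and resuspended in 10 mM sodium phosphate pH 7.4. Diluted to 0.69−4.7 × 10⁴ cfu/mL and exposed to hBD3 at 1 μM or other β-defensins at 10 μM, shaking in a sealed humidified container at 37°C for 2 h. Cells were plated on TSA for cfu. % survival = cfu with peptide/cfu without peptide × 100. Detection limit 1% survival. Mean ± SEM of ≥3 independent determinations.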

A further data set relates to S. aureus DA28823 (WT). In words: MIC of antibiotics by Etest. The class given is cell-based. As to conditions: Staphylococcus aureus. The method in brief:
(§1)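 Strains were grown overnight with shaking at 37°C in Mueller–Hinton II broth and diluted to ∼10⁸ cfu/mL in the same broth. They were swabbed onto Mueller–Hinton II agar, an antibiotic Etest strip was applied, and plates were incubated at 37°C for 18–20 h. MIC is the lowest concentration with no visible growth, taken as the consensus of ≥2 independent determinations. Increases over WT were graded 2–5-fold or >5-fold, and EUCAST v5.0 breakpoints were used.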

For data set [1], the system named is S. aureus DA29677 (cycled with LL-37). In words: MIC of antibiotics by Etest. The class given is cell-based. As to conditions: Staphylococcus aureus. The method in brief:
as §1

The subject of data set [2] is S. aureus DA30557 (cycled with WGH). Briefly: MIC of antibiotics by Etest. The class given is cell-based, Staphylococcus aureus. Particulars: for MIC: Staphylococcus aureus. In short, it runs like this: as §1
The subject of data set [3] is S. aureus DA36424 (cycled with LL-37 and WGH). In words: MIC of antibiotics by Etest. The class given is cell-based. As to conditions: Staphylococcus aureus. In short, it runs like this: as §1
Data set [4] deals with S. aureus DA30559 (cycled with WGH). Briefly: MIC of antibiotics by Etest. Particulars: Staphylococcus aureus. It counts as cell-based. The method in brief: as §1
Data set [5] has as its system S. aureus DA30560 (cycled with no peptide). In words: MIC of antibiotics by Etest. The class given is cell-based. Particulars: Staphylococcus aureus. In short, it runs like this: as §1
The test system of data set [6] is seven AMP-resistant S. aureus mutants. In words: MIC of antibiotics by Etest, summary over mutants. It counts as cell-based, Staphylococcus aureus. Particulars: Mueller–Hinton medium; for number of AMP-resistant mutants with reduced/diminished susceptibility: of seven mutants. In short, it runs like this:
as §1

For data set [7], the system named is S. aureus DA37296 (cycled with PR-39). Briefly: MIC of antibiotics by Etest. The class given is cell-based. As to conditions: Staphylococcus aureus. The method in brief: as §1
For data set [8], the system named is S. aureus DA35920 (cycled with PR-39). Briefly: MIC of antibiotics by Etest. The class given is cell-based. Particulars: Staphylococcus aureus. The method in brief: as §1
Data set [9] relates to S. aureus DA29680 (cycled with LL-37). In words: MIC of antibiotics by Etest. It counts as cell-based. Particulars: Staphylococcus aureus. In short, it runs like this: as §1
The next data set in a line: Solubility limit in MIEM. It counts as physicochemical. Particulars: in MIEM (mammalian ionic environment medium, without NaCl, pH 7.4).

≈ marks a conversion by molar mass, not a printed value. Ends that are not written are not given here.

As for “AFTCHCRRSCYSTEYSYGTCTVMGINHRFCCL (bicyclic or more) [HNP6]”, the “bacterial survival after defensin exposure, relative to WT (in words)” value with S. aureus DA36424 is recorded as “significantly reduced survival”.
As for “DHYNCVSSGGQCLYSACPIFTKIQGTCYRGKAKCCK (also: bicyclic or more (positions not given here)) [hBD1]”, the “resistance to human β-defensin, relative to WT (in words)” value (from here on “resistance … relative to WT (in words)”) in the data set on S. aureus DA29677 (10 μM peptide) is on record as “increased resistance”.
Turning to `CN(C)c1cc(NC(=O)CNC(C)(C)C)c(O)c2c1C[C@H]1C[C@H]3[C@H](N(C)C)C(O)=C(C(N)=O)C(=O)[C@@]3(O)C(O)=C1C2=O` [TGC, tigecycline], the MIC in the data set on S. aureus DA28823 (WT) was 0.094 µg/mL; in data set [1], 0.094 µg/mL; in data set [2], 0.094 µg/mL; in [3] it was 0.19 µg/mL; in data set [4], 0.094 µg/mL; in data set [5] it was 0.094 µg/mL. For the same compound, the MIC came to 0.125 µg/mL in [7], 0.125 µg/mL in data set [8] and 0.19 µg/mL in [9]. Further, the “number of AMP-resistant mutants with reduced/diminished susceptibility” value (“number … with reduced/diminished susceptibility” for short) in data set [6] was “two of seven”.
`CNC(C)C1CCC(N)C(OC2C(N)CC(N)C(OC3OCC(C)(O)C(NC)C3O)C2O)O1` (stereo not shown) [GEN, gentamicin]: the MIC in the data set with S. aureus DA28823 (WT) came to 0.125 µg/mL; in data set [1], 0.094 µg/mL; in [2], 1 µg/mL; in data set [3] it was 0.19 µg/mL; in data set [4], 0.38 µg/mL; in [5], 0.125 µg/mL. For the same compound, the MIC stood at 0.5 µg/mL in data set [7], 0.25 µg/mL in [8] and 0.094 µg/mL in [9]. The “increase in MIC” value in data set [2] (strain DA30557 (passaged with WGH), relative to WT, Etest) was 8 fold. In data set [6], the “number … with reduced/diminished susceptibility” value is recorded as “Four of seven”.
On to `CN(C)[C@@H]1C(O)=C(C(N)=O)C(=O)[C@@]2(O)C(O)=C3C(=O)c4c(O)cccc4[C@@](C)(O)[C@H]3C[C@@H]12` [TET, tetracycline], for which the MIC in the data set with S. aureus DA28823 (WT) was determined as 0.094 µg/mL; in [1], 0.19 µg/mL; in data set [2], 0.25 µg/mL; in data set [3] it was 0.25 µg/mL; in data set [4], 0.19 µg/mL; in [5] it was 0.094 µg/mL. For the same compound, the MIC in [7] turned out to be 0.19 µg/mL; in data set [8] it was 0.125 µg/mL; in [9] it was 0.25 µg/mL. The “number … with reduced/diminished susceptibility” value in [6] is recorded as “six of seven”.
As to `CC[C@H](C)[C@H](NC(=O)[C@H](CCCCN)NC(=O)[C@H](CCC(=O)O)NC(=O)[C@H](CCCCN)NC(=O)[C@H](CO)NC(=O)[C@H](CCCCN)NC(=O)[C@H](CCCNC(=N)N)NC(=O)[C@H](Cc1ccccc1)NC(=O)[C@H](Cc1ccccc1)NC(=O)[C@H](CC(=O)O)NC(=O)CNC(=O)[C@H](CC(C)C)NC(=O)[C@@H](N)CC(C)C)C(=O)NCC(=O)N[C@@H](CCCCN)C(=O)N[C@@H](CCC(=O)O)C(=O)N[C@@H](Cc1ccccc1)C(=O)N[C@@H](CCCCN)C(=O)N[C@@H](CCCNC(=N)N)C(=O)N[C@H](C(=O)N[C@H](C(=O)N[C@@H](CCC(N)=O)C(=O)N[C@@H](CCCNC(=N)N)C(=O)N[C@H](C(=O)N[C@@H](CCCCN)C(=O)N[C@@H](CC(=O)O)C(=O)N[C@@H](Cc1ccccc1)C(=O)N[C@@H](CC(C)C)C(=O)N[C@@H](CCCNC(=N)N)C(=O)N[C@@H](CC(N)=O)C(=O)N[C@@H](CC(C)C)C(=O)N[C@H](C(=O)N1CCC[C@H]1C(=O)N[C@@H](CCCNC(=N)N)C(=O)N[C@H](C(=O)N[C@@H](CCC(=O)O)C(=O)N[C@@H](CO)C(=O)O)[C@@H](C)O)C(C)C)[C@@H](C)CC)C(C)C)[C@@H](C)CC` [LL-37], the solubility limit in “Solubility limit in MIEM” was around 550 µg/mL (≈ 122 µM).
With “GIINTLQKYYCRVRGGRCAVLSCLPKEEQIGKCSTRGRKCCRRKK (also: bicyclic or more (positions not given here)) [hBD3]”, the “resistance … relative to WT (in words)” value in the data set with S. aureus DA29677 (1 μM peptide) is “increased resistance”.
Regarding “GIGDPVTCLKSGAICHPVFCPRRYKQIGTCGLPGTKCCKKP (also: bicyclic or more (positions not given here)) [hBD2]”, the “resistance … relative to WT (in words)” value in the data set with S. aureus DA29677 (10 μM peptide) was “increased resistance”.
With `CN[C@H](CC(C)C)C(=O)N[C@H]1C(=O)N[C@@H](CC(N)=O)C(=O)N[C@H]2C(=O)N[C@H]3C(=O)N[C@H](C(=O)N[C@H](C(=O)O)c4cc(O)cc(O)c4-c4cc3ccc4O)[C@H](O)c3ccc(c(Cl)c3)Oc3cc2cc(c3O[C@@H]2O[C@H](CO)[C@@H](O)[C@H](O)[C@H]2O[C@H]2C[C@](C)(N)[C@H](O)[C@H](C)O2)Oc2ccc(cc2Cl)[C@H]1O` [VAN, vancomycin], the minimal inhibitory concentration (MIC) in the data set with S. aureus DA28823 (WT) was determined as 1.5 µg/mL; in [1], 2 µg/mL; in [2], 2 µg/mL; in [3] it was 2 µg/mL; in [4] it was 1.5 µg/mL; in [5], 1.5 µg/mL. Besides, the MIC in data set [7], in data set [8] and in data set [9] was 2 µg/mL throughout. Also, the “susceptibility of all seven AMP-resistant mutants relative to WT (in words)” value in [6] was “little to no change in susceptibility”.
